# In ChEMBL document CHEMBL1126013, “Synthesis and evaluation of some water-soluble prodrugs and derivatives of taxol with antitumor activity” (J Med Chem, 1992):
# Legend:
# [1] = test system: Mus musculus; assay: Tumor growth or regression measured as Percent treated by control at a dose of 4.13 mg/Kg to mice with MX-1 xenograft; format: functional
# How it was run: (§1)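 Subrenal capsule human mammary carcinoma (MX-1) xenograft in mice, run at the National Cancer Institute by NIH Publication No. 84-2635 procedures. Initial and final average tumor weights recorded, with survivors counted after 11 days. %T/C is (Δ tumor weight treated/Δ tumor weight controls)×100 for growing tumors. For regressing tumors it is (Δ tumor weight treated/initial control tumor weight)×100.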
# [2] = test system: Mus musculus; assay: final average tumor weight was measured in mice induced with human mammary carcinoma at a dose of 33 mg/Kg; format: functional; how it was run: as §1
# [3] = test system: Mus musculus; assay: Final average tumor weight was measured in mice induced with human mammary carcinoma at a dose of 8.25 mg/Kg; format: functional
# How it was run: (§2)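 MX-1 human mammary carcinoma xenograft implanted under the renal capsule in mice. Study run at the National Cancer Institute following NIH Publication No. 84-2635. Tumor weights recorded at the start and at the end. Survivors counted after 11 days. %T/C = (Δ tumor weight treated/Δ tumor weight control) × 100 where the tumor grows, and (Δ tumor weight treated/initial control tumor weight) × 100 where it regresses.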
# [4] = test system: Mus musculus; assay: Final average tumor weight was measured in mice induced with human mammary carcinoma at a dose of 16.5 mg/Kg; format: functional; how it was run: as §2
# [5] = test system: Mus musculus; assay: Initial average tumor weight was measured in mice induced with human mammary carcinoma at a dose of 8.25 mg/Kg; format: functional; how it was run: as §2
# [6] = test system: Mus musculus; assay: Initial average tumor weight was measured in mice induced with human mammary carcinoma at a dose of 33 mg/Kg; format: functional; how it was run: as §2
# [7] = species on record: Bos taurus; assay: Relative effect on microtubular assembly (Tubulin polymerized by derivative/tubulin polymerized by taxol); format: functional
# How it was run: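 Bovine brain tubulin, purified from microtubule-associated proteins by phosphocellulose chromatography, used at 10 μM. Turbidity followed at 350 nm. Polymer pelleted at 200000g, 37 °C, 4 min, depolymerized on ice, and protein measured by Bradford.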
# [8] = test system: B16; assay: Relative effect on B16 melanoma cell proliferation was determined [IC50 (taxol)/IC50 (derivative)]; format: functional, Mus musculus
# [9] = test system: Mus musculus; assay: Tumor growth or regression measured as Percent treated by control at a dose of 8.25 mg/Kg to mice with MX-1 xenograft; format: functional; how it was run: as §1
# [10] = Solubility in water; format: physicochemical; conditions: read-out: S
# [11] = test system: B16; assay: Percentage change in cell number of B16 melanoma cells treated with 10e-5 M dose; format: functional, Mus musculus
# How it was run: (§3)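 B16 melanoma cells exposed to 10⁻⁵ or 10⁻⁶ M compound for 8 h, then rinsed three times with fresh medium. Cells then grown in drug-free medium for 48 h and counted. Result given as percent change relative to the cell number at time zero. Controls are the average of three experiments.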
# [12] = test system: Mus musculus; assay: Tumor growth or regression measured as Percent treated by control at a dose of 33 mg/Kg to mice with MX-1 xenograft; CR refers to complete remission or when the tumor is no longer detectable; format: functional, organism-based; how it was run: as §2
# [13] = test system: Mus musculus; assay: Final average tumor weight was measured in mice induced with human mammary carcinoma at a dose of 4.13 mg/Kg; format: functional; how it was run: as §2
# [14] = test system: Mus musculus; assay: Number of survivors after 11 days at a dose of 8.25 mg/Kg tested in 4 mice; format: functional
# How it was run: (§4)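 MX-1 human mammary carcinoma xenograft implanted under the renal capsule of mice. The study was run at the National Cancer Institute following the procedures of NIH Publication No. 84-2635. Average tumor weight was recorded at the start and end of treatment, and survivors were counted after 11 days. Dosed groups were compared with an untreated control group.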
# [15] = test system: Mus musculus; assay: Initial average tumor weight was measured in mice induced with human mammary carcinoma at a dose of 4.13 mg/Kg; format: functional; how it was run: as §2
# [16] = test system: Mus musculus; assay: Number of survivors after 11 days at a dose of 4.13 mg/Kg tested in 5 mice; format: functional; how it was run: as §4
# [17] = test system: Mus musculus; assay: Tumor growth or regression measured as Percent treated by control at a dose of 16.5 mg/Kg to mice with MX-1 xenograft; format: functional; how it was run: as §2
# [18] = test system: Mus musculus; assay: Number of survivors after 11 days at a dose of 16.5 mg/Kg tested in 4 mice; format: functional; how it was run: as §4
# [19] = test system: Mus musculus; assay: Number of survivors after 11 days at a dose of 33 mg/Kg tested in 5 mice; format: functional; how it was run: as §4
# [20] = test system: B16; assay: Concentration required to inhibit the proliferation of B16 melanoma cells was determined; format: functional, cell-based; conditions: Mus musculus
# [21] = test system: Mus musculus; assay: Antitumor activity of taxoland the derivative against mammary carcinoma xenograft in mice; format: functional; how it was run: as §2
# [22] = test system: B16; assay: Percentage change in cell number of B16 melanoma cells treated with 10e-6 M dose; format: functional, Mus musculus; how it was run: as §3
# [23] = test system: Mus musculus; assay: Initial average tumor weight was measured in mice induced with human mammary carcinoma at a dose of 16.5 mg/Kg; format: functional; how it was run: as §2
smiles,measurement,setting,value
CC(=O)O[C@H]1C(=O)[C@]2(C)[C@@H](OC(=O)CN(C)C)C[C@H]3OC[C@@]3(OC(C)=O)[C@H]2[C@H](OC(=O)c2ccccc2)[C@]2(O)C[C@H](OC(=O)[C@H](O)[C@@H](NC(=O)c3ccccc3)c3ccccc3)C(C)=C1C2(C)C.CS(=O)(=O)O,T/C,[1],34%
same,Final average tumor weight,[2],0 mg
same,Final average tumor weight,[3],4.19 mg
same,Final average tumor weight,[4],0.04 mg
same,Initial average tumor weight,[5],0.81 mg
same,Initial average tumor weight,[6],0.74 mg
same,Relative effect,[7],0.77
same,Relative effect,[8],0.43
same,T/C,[9],23%
same,solubility,[10],> 1870 µM
same,Change in cell number,[11],-60%
same,T/C,[12],Complete remission
same,Final average tumor weight,[13],5.66 mg
same,No. of survivors,[14],4
same,Initial average tumor weight,[15],0.74 mg
same,No. of survivors,[16],4
same,T/C,[17],-93%
same,No. of survivors,[18],3
same,No. of survivors,[19],4
same,IC50,[20],44 nM
same,Relative antitumor activity,[21],3
same,Change in cell number,[22],222%
same,Initial average tumor weight,[23],0.59 mg
